We go through 14 compounds from ChEMBL document CHEMBL3272355, “Structure--activity relationships in cephalosporins prepared from penicillins. 1. 7beta-Acylamino derivatives of 3-benzyl- and 3-(3-pyridylmethyl)ceph-3-em-4-carboxylic acids” (1977).

The structures appear in SMILES notation. Converted amounts (≈) assume the structure as drawn.

Assay [1] concerns Staphylococcus aureus. The experiment in a line: Antibacterial activity against Staphylococcus aureus Oxford assessed as growth inhibition after 18 hrs by serial dilution method. It is filed as functional. The gist of the method: (§1)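 Agar dilution MIC: serial dilutions in nutrient agar, each spot-inoculated with 0.001 mL of undiluted overnight broth culture. MIC read after 18 h incubation at 37 °C.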

The test system of assay [2] is Staphylococcus aureus. The experiment in a line: Antibacterial activity against beta-lactamase producing benzylpenicillin-resistant Staphylococcus aureus Russell assessed as growth inhibition after 18 hrs by serial dilution method. It is filed as functional.
Assay [3] relates to Escherichia coli. The experiment in a line: Antibacterial activity against Escherichia coli assessed as growth inhibition after 18 hrs by serial dilution method. Type of assay: functional. A digest of the protocol:
as §1

Assay [4] has as its system Salmonella typhi. The experiment in a line: Antibacterial activity against Salmonella typhi assessed as growth inhibition after 18 hrs by serial dilution method. Conditions: Salmonella enterica. Type of assay: functional, Salmonella enterica subsp. enterica serovar Typhi.
Assay [5] deals with Shigella sonnei. The experiment in a line: Antibacterial activity against Shigella sonnei assessed as growth inhibition after 18 hrs by serial dilution method. It is filed as functional. A digest of the protocol: as §1
The test system of assay [6] is Klebsiella aerogenes. The experiment in a line: Antibacterial activity against Klebsiella aerogenes assessed as growth inhibition after 18 hrs by serial dilution method. It is filed as functional. The gist of the method:
as §1

For assay [7], the system named is Proteus mirabilis. The experiment in a line: Antibacterial activity against Proteus mirabilis assessed as growth inhibition after 18 hrs by serial dilution method. It is filed as functional. A digest of the protocol: as §1

Take `O=C(O)C1=C(Cc2ccccc2)CS[C@@H]2[C@H](NC(=O)C(F)(F)F)C(=O)N12`: the MIC in assay [1] is 2.5 µg/mL (≈ 6.47 µM); in assay [2] it was 12.5 µg/mL (≈ 32.4 µM); in assay [3] it was over 500 µg/mL; in assay [4], over 500 µg/mL; in assay [5], over 500 µg/mL; in assay [6], over 500 µg/mL. Besides, the MIC in assay [7] stood at 500 µg/mL (≈ 1290 µM).

On to `O=C(Cc1cccs1)N[C@@H]1C(=O)N2C(C(=O)[O-])=C(C[n+]3ccccc3)CS[C@H]12` [CEPHALORIDINE], for which the MIC in assay [1] was 0.02 µg/mL (≈ 0.0481 µM); in assay [2], 1.25 µg/mL (≈ 3.01 µM); in assay [3], 5 µg/mL (≈ 12 µM); in assay [4], 1.25 µg/mL (≈ 3.01 µM); in assay [5] it was 1.25 µg/mL (≈ 3.01 µM); in assay [6], 2.5 µg/mL (≈ 6.02 µM). The MIC in assay [7] came to 5 µg/mL (≈ 12 µM).

For `CC(=O)OCC1=C(C(=O)O)N2C(=O)[C@@H](NC(=O)Cc3cccs3)[C@H]2SC1` [CEPHALOTHIN], the MIC in assay [1] stood at 0.12 µg/mL (≈ 0.303 µM); in assay [2], 0.5 µg/mL (≈ 1.26 µM); in assay [3] it was 5 µg/mL (≈ 12.6 µM); in assay [4], 12.5 µg/mL (≈ 31.5 µM); in assay [5], 5 µg/mL (≈ 12.6 µM); in assay [6], 5 µg/mL (≈ 12.6 µM). Besides, the MIC in assay [7] came to 5 µg/mL (≈ 12.6 µM).

With `O=C(O)CSCC(=O)N[C@@H]1C(=O)N2C(C(=O)O)=C(Cc3ccccc3)CS[C@H]12`, the MIC in assay [1] is 5 µg/mL (≈ 11.8 µM); in assay [2], 25 µg/mL (≈ 59.2 µM); in assay [3], over 500 µg/mL; in assay [4], 250 µg/mL (≈ 592 µM); in assay [5], 250 µg/mL (≈ 592 µM); in assay [6], over 500 µg/mL. Further, in assay [7], the minimum inhibitory concentration (MIC) was 125 µg/mL (≈ 296 µM).

Take `CC(=O)N[C@@H]1C(=O)N2C(C(=O)O)=C(Cc3ccccc3)CS[C@H]12`: the minimal inhibitory concentration (MIC) is 0.5 µg/mL (≈ 1.5 µM) in assay [1]; 2.5 µg/mL (≈ 7.52 µM) in assay [2]; over 500 µg/mL in assay [3]; 500 µg/mL (≈ 1500 µM) in assay [4]; over 500 µg/mL in assay [5]; over 500 µg/mL in assay [6]. Further, the MIC in assay [7] is over 500 µg/mL.

Regarding `N#CCC(=O)N[C@@H]1C(=O)N2C(C(=O)O)=C(Cc3ccccc3)CS[C@H]12`, the MIC in assay [1] was 0.12 µg/mL (≈ 0.336 µM); in assay [2], 0.5 µg/mL (≈ 1.4 µM); in assay [3] it was 500 µg/mL (≈ 1400 µM); in assay [4] it was 250 µg/mL (≈ 700 µM); in assay [5] it was 500 µg/mL (≈ 1400 µM); in assay [6], over 500 µg/mL. In addition, in assay [7], the MIC was over 500 µg/mL.

Consider `O=C(COc1ccccc1)N[C@@H]1C(=O)N2C(C(=O)O)=C(Cc3ccccc3)CS[C@H]12`, for which the minimal inhibitory concentration (MIC) in assay [1] is 0.02 µg/mL (≈ 0.0471 µM); in assay [2], 0.12 µg/mL (≈ 0.283 µM); in assay [3], over 500 µg/mL; in assay [4] it was over 500 µg/mL; in assay [5], over 500 µg/mL; in assay [6], over 500 µg/mL. In addition, the minimal inhibitory concentration (MIC) in assay [7] turned out to be 500 µg/mL (≈ 1180 µM).

With `O=C(Cc1ccncc1)N[C@@H]1C(=O)N2C(C(=O)O)=C(Cc3ccccc3)CS[C@H]12`, the MIC in assay [1] was found to be 0.05 µg/mL (≈ 0.122 µM); in assay [2], 5 µg/mL (≈ 12.2 µM); in assay [3], 50 µg/mL (≈ 122 µM); in assay [4], 50 µg/mL (≈ 122 µM); in assay [5] it was 50 µg/mL (≈ 122 µM); in assay [6], 100 µg/mL (≈ 244 µM). In addition, the minimal inhibitory concentration (MIC) in assay [7] was found to be 100 µg/mL (≈ 244 µM).

In the case of `N[C@@H](C(=O)N[C@@H]1C(=O)N2C(C(=O)O)=C(Cc3ccccc3)CS[C@H]12)C1CC1`, the MIC in assay [1] is 5 µg/mL (≈ 12.9 µM); in assay [2], 12.5 µg/mL (≈ 32.3 µM); in assay [3] it was over 250 µg/mL; in assay [4] it was over 250 µg/mL; in assay [5], over 250 µg/mL; in assay [6], over 250 µg/mL. In addition, in assay [7], the MIC was over 250 µg/mL.

As for `N[C@@H](C(=O)N[C@@H]1C(=O)N2C(C(=O)O)=C(Cc3cccnc3)CS[C@H]12)c1ccccc1`, the MIC turned out to be 0.25 µg/mL (≈ 0.589 µM) in assay [1]; 2.5 µg/mL (≈ 5.89 µM) in assay [2]; 2.5 µg/mL (≈ 5.89 µM) in assay [3]; 1.25 µg/mL (≈ 2.94 µM) in assay [4]; 2.5 µg/mL (≈ 5.89 µM) in assay [5]; 2.5 µg/mL (≈ 5.89 µM) in assay [6]. Further, the MIC in assay [7] is 5 µg/mL (≈ 11.8 µM).

As to `N[C@@H](C(=O)N[C@@H]1C(=O)N2C(C(=O)O)=C(Cc3ccccc3)CS[C@H]12)c1ccc(O)cc1`, the MIC in assay [1] was found to be 0.12 µg/mL (≈ 0.273 µM); in assay [2] it was 1.25 µg/mL (≈ 2.84 µM); in assay [3], 12.5 µg/mL (≈ 28.4 µM); in assay [4], 5 µg/mL (≈ 11.4 µM); in assay [5] it was 12.5 µg/mL (≈ 28.4 µM); in assay [6] it was 5 µg/mL (≈ 11.4 µM). The MIC in assay [7] is 25 µg/mL (≈ 56.9 µM).

As for `O=C(COc1ccccc1)N[C@@H]1C(=O)N2C(C(=O)O)=C(Cc3cccnc3)CS[C@H]12`, the MIC in assay [1] worked out at 0.02 µg/mL (≈ 0.047 µM); in assay [2], 0.12 µg/mL (≈ 0.282 µM); in assay [3], 500 µg/mL (≈ 1180 µM); in assay [4], 500 µg/mL (≈ 1180 µM); in assay [5], 500 µg/mL (≈ 1180 µM); in assay [6], 500 µg/mL (≈ 1180 µM). In assay [7], the MIC stood at 125 µg/mL (≈ 294 µM).

Take `NC(C(=O)N[C@@H]1C(=O)N2C(C(=O)O)=C(Cc3cccnc3)CS[C@H]12)c1cccs1` (stereo partly drawn): the minimal inhibitory concentration (MIC) in assay [1] stood at 0.5 µg/mL (≈ 1.16 µM); in assay [2] it was 5 µg/mL (≈ 11.6 µM); in assay [3] it was 12.5 µg/mL (≈ 29 µM); in assay [4], 2.5 µg/mL (≈ 5.81 µM); in assay [5] it was 5 µg/mL (≈ 11.6 µM); in assay [6] it was 5 µg/mL (≈ 11.6 µM). For the same compound, the MIC in assay [7] worked out at 12.5 µg/mL (≈ 29 µM).

As to `NC(CC(=O)N[C@@H]1C(=O)N2C(C(=O)O)=C(Cc3cccnc3)CS[C@H]12)C1CC=CCC1` (mixture of isomers), the MIC in assay [1] was found to be 0.5 µg/mL; in assay [2], 1.25 µg/mL; in assay [3], 125 µg/mL; in assay [4], 125 µg/mL; in assay [5], 125 µg/mL; in assay [6], 125 µg/mL. Further, in assay [7], the MIC was determined as 250 µg/mL.

By MIC is commonly meant the smallest concentration in the dilution series that meets the test's criterion for growth inhibition.
